Among the data in ChEMBL document CHEMBL1800036, “A novel HDAC inhibitor with a hydroxy-pyrimidine scaffold” (Bioorg Med Chem Lett, 2011) are IC50 and inhibition values, retold here.

Calls of active or inactive are those of the source. The rule behind the calls is not given here. Where only a bound is given, the exact number is not on record here.

The target of one experiment is Histone deacetylase 1 (Homo sapiens, UniProt Q13547). Kind of experiment: Inhibition of recombinant HDAC1 assessed as inhibition of fluorogenic aminocoumarin release from substrate by trypsin-coupled biochemical assay. An outline of the steps: (§1)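 Trypsin-coupled fluorogenic assay. Substrate is an acetylated lysine tripeptide amide-linked to aminocoumarin (AMC). HDAC deacetylation allows trypsin to release AMC, and the fluorescence increase is read. Compound was tested at various concentrations and normalized to a DMSO control. IC50 was derived by non-linear regression fit.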
Histone deacetylase 1, sequence (Q13547 whole entry): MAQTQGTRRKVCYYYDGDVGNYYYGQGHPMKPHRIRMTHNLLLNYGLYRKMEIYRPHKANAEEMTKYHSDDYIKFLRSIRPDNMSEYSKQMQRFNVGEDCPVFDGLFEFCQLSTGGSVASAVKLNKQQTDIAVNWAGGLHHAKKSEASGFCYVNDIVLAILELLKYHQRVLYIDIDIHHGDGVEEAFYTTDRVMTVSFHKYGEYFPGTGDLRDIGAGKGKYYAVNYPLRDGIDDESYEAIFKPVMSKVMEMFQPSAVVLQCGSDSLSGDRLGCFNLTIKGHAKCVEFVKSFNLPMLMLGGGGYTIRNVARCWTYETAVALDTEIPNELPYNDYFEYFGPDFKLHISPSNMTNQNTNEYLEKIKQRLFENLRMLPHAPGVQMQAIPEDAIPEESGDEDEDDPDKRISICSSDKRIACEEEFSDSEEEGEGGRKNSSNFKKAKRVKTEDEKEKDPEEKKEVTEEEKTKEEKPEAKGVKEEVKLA

The target in the next experiment is Histone deacetylase 4 (Homo sapiens, UniProt P56524). Kind of experiment: Inhibition of recombinant HDAC4 assessed as inhibition of fluorogenic aminocoumarin release from substrate by trypsin-coupled biochemical assay. An outline of the steps: as §1
Histone deacetylase 4, sequence (P56524 whole entry): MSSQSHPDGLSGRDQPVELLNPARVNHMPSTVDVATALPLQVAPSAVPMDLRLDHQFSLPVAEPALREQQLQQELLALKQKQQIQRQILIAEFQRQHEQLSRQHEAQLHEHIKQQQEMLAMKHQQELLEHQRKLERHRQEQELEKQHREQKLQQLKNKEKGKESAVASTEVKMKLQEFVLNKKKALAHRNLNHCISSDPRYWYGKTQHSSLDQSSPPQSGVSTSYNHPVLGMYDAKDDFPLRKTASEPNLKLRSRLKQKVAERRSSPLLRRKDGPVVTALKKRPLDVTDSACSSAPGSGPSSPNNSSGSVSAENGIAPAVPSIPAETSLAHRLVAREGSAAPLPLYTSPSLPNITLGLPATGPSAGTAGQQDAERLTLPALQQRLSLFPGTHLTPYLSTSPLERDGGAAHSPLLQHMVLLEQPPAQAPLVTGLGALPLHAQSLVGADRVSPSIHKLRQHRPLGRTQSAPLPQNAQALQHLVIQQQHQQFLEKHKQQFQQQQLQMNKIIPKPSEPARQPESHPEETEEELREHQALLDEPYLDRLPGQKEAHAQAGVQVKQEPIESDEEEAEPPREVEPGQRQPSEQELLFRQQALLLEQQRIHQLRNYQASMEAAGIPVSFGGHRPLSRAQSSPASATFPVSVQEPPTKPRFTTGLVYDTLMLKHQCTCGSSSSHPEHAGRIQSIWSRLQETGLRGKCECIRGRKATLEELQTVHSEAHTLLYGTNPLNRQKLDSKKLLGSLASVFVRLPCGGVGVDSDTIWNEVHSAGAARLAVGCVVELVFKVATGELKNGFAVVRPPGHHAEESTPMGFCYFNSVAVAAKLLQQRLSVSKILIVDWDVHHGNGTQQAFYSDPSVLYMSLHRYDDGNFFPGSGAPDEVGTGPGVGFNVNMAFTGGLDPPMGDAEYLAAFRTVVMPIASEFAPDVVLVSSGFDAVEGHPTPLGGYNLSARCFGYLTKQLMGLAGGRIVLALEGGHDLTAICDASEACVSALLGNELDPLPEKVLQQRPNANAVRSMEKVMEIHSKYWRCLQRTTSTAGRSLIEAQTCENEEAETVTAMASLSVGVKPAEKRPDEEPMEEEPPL
Experiment [1] concerns the target T1, Histone deacetylase 2 (Homo sapiens, UniProt Q92769). The experiment in a line: Inhibition of recombinant HDAC2 assessed as inhibition of fluorogenic aminocoumarin release from substrate by trypsin-coupled biochemical assay.
Experiment [2] has as its target T1, Histone deacetylase 2. Kind of experiment: Competitive inhibition of HDAC2 active site at 1 to 100 uM by Lineweaver-Burk plot. A digest of the protocol: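 Lysine-deacetylation inhibition mode on HDAC2. Several inhibitor concentrations were tested with substrate at 10 times above and below the HDAC2 Km. The trypsin-coupled AMC fluorescence read-out was analysed by Lineweaver-Burk plot.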

In the next experiment the target is Histone deacetylase 9 (Homo sapiens, UniProt Q9UKV0). Kind of experiment: Inhibition of recombinant HDAC9 assessed as inhibition of fluorogenic aminocoumarin release from substrate by trypsin-coupled biochemical assay. A digest of the protocol:
as §1

For another experiment, the target named is Histone deacetylase 3 (Homo sapiens, UniProt O15379). Kind of experiment: Inhibition of recombinant HDAC3 assessed as inhibition of fluorogenic aminocoumarin release from substrate by trypsin-coupled biochemical assay. An outline of the steps: as §1
Histone deacetylase 3, sequence (O15379 whole entry): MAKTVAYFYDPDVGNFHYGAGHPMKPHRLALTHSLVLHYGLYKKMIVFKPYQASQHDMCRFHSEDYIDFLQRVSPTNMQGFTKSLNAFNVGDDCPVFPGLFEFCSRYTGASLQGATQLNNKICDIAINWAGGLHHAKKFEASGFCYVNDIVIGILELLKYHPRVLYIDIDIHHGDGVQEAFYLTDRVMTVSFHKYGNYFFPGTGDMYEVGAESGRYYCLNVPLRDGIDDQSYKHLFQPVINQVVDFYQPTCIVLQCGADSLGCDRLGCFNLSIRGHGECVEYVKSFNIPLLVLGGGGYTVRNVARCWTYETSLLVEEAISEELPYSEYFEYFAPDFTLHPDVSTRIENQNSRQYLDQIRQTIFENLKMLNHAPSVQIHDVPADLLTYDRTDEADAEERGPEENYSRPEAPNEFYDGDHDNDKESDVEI
A further experiment concerns the target Histone deacetylase 5 (Homo sapiens, UniProt Q9UQL6). The experiment in a line: Inhibition of recombinant HDAC5 assessed as inhibition of fluorogenic aminocoumarin release from substrate by trypsin-coupled biochemical assay. An outline of the steps:
as §1

Experiment [3] addresses T2, Protein deacetylase HDAC6 (Homo sapiens, UniProt Q9UBN7).
T2 sequence (Q9UBN7 whole entry): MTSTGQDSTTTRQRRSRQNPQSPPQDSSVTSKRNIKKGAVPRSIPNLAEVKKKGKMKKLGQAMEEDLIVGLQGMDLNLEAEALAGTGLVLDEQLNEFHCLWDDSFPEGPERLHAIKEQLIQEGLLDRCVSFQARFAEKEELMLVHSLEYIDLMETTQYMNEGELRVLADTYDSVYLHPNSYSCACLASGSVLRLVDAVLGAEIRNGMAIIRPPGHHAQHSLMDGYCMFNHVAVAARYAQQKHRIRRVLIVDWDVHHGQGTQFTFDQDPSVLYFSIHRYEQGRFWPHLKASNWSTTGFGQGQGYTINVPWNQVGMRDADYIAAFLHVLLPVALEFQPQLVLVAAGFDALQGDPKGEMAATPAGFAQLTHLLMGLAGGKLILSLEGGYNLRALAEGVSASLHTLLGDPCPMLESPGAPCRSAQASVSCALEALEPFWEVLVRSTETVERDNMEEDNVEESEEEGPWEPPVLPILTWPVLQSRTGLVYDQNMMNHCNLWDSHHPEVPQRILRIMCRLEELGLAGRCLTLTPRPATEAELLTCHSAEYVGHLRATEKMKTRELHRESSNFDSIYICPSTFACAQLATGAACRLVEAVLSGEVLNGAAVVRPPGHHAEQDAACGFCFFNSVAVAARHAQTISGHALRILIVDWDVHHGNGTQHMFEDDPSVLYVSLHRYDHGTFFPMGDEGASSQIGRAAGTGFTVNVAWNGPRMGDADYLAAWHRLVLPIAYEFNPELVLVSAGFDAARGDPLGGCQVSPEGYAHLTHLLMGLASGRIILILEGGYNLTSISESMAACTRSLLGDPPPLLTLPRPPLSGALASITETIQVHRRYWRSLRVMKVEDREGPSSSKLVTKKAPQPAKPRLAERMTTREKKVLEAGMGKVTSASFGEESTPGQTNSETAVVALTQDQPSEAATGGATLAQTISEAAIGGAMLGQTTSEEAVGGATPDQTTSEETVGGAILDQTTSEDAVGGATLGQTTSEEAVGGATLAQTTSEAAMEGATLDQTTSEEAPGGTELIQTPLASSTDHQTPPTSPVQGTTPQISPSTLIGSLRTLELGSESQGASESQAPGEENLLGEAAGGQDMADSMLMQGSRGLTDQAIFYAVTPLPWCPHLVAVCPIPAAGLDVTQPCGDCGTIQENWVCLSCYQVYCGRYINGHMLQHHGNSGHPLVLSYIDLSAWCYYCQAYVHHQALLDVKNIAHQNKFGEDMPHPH
Kind of experiment: Inhibition of recombinant HDAC6 assessed as inhibition of fluorogenic aminocoumarin release from substrate by trypsin-coupled biochemical assay. An outline of the steps:
as §1

For a further experiment, the target named is T3, Histone deacetylase 8 (Homo sapiens, UniProt Q9BY41).
T3 sequence (Q9BY41 whole entry): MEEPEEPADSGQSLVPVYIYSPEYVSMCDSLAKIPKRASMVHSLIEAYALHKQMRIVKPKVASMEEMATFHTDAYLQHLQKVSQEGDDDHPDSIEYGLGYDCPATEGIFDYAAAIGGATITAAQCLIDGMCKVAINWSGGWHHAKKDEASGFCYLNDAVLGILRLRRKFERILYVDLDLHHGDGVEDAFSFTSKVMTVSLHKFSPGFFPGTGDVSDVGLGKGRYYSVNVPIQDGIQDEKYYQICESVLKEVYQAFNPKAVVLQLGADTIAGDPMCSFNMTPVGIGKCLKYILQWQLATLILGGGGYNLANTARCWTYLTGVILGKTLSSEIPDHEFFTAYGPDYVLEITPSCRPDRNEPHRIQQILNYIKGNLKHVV
Kind of experiment: Inhibition of recombinant HDAC8 assessed as inhibition of fluorogenic aminocoumarin release from substrate by trypsin-coupled biochemical assay. A digest of the protocol:
as §1

In a further experiment the target is T4, Histone deacetylase 7 (Homo sapiens, UniProt Q8WUI4).
T4 sequence (Q8WUI4 whole entry): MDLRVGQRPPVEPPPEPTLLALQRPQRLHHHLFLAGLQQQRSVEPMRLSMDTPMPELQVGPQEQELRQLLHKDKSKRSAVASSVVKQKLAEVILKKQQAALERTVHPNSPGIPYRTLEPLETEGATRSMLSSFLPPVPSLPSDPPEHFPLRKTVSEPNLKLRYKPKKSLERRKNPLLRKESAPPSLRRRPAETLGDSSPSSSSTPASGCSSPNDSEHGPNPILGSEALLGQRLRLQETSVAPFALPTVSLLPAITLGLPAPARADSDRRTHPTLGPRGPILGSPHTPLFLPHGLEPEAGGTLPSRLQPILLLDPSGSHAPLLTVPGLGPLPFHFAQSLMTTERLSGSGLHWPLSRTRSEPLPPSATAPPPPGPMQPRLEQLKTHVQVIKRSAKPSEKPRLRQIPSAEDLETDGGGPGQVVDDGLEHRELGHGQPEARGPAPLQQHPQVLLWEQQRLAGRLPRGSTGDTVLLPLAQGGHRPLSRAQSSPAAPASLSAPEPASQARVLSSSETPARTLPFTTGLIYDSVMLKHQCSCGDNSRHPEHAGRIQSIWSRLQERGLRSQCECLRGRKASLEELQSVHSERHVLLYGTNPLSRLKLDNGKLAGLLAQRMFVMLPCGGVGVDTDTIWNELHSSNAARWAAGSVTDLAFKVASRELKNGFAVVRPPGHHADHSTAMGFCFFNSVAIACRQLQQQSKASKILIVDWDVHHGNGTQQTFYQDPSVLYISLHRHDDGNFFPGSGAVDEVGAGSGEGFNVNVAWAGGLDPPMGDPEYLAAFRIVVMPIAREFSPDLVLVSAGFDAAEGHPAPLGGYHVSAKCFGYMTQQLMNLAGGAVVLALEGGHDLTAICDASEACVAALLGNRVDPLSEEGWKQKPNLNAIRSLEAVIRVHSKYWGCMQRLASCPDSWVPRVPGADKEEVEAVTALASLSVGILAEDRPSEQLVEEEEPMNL
The experiment in a line: Inhibition of recombinant HDAC7 assessed as inhibition of fluorogenic aminocoumarin release from substrate by trypsin-coupled biochemical assay.

T1 sequence (Q92769 whole entry): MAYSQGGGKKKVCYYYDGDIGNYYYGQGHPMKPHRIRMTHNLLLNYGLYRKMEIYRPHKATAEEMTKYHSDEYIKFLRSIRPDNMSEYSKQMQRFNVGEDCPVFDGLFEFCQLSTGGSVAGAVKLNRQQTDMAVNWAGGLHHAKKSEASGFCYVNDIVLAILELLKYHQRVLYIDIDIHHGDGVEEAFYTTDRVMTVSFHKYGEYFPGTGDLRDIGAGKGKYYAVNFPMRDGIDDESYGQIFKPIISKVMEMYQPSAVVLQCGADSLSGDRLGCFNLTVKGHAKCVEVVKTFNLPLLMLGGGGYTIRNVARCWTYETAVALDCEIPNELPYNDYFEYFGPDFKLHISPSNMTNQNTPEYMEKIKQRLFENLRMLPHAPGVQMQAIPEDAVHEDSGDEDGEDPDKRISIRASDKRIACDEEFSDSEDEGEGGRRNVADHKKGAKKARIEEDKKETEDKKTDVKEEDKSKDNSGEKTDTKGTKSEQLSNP
Histone deacetylase 9, sequence (Q9UKV0 whole entry): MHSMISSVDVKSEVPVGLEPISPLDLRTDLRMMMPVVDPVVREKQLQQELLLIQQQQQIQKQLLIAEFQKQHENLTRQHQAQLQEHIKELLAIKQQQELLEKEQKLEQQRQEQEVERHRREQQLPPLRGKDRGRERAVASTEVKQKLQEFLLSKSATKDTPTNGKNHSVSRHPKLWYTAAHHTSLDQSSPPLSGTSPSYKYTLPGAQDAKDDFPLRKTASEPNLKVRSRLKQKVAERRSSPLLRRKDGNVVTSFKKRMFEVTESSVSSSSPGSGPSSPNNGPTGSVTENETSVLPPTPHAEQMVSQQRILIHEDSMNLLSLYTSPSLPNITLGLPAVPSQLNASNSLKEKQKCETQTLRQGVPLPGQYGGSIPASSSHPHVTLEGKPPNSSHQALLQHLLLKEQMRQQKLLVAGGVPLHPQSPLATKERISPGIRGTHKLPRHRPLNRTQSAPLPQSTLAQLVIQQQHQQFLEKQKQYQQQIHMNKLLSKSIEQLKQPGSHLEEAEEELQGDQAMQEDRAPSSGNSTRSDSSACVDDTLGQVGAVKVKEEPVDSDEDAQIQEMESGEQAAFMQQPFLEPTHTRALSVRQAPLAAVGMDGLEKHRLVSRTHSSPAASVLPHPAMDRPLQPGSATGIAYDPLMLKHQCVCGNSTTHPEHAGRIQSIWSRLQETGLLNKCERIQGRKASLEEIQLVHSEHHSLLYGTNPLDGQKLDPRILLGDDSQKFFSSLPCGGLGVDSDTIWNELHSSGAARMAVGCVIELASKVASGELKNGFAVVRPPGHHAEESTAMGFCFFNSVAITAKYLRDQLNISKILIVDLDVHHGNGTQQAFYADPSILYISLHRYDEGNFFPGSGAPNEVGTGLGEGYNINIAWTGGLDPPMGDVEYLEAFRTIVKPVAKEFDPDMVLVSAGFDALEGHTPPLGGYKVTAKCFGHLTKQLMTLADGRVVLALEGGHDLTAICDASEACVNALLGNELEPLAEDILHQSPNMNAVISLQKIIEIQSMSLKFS
Histone deacetylase 5, sequence (Q9UQL6 whole entry): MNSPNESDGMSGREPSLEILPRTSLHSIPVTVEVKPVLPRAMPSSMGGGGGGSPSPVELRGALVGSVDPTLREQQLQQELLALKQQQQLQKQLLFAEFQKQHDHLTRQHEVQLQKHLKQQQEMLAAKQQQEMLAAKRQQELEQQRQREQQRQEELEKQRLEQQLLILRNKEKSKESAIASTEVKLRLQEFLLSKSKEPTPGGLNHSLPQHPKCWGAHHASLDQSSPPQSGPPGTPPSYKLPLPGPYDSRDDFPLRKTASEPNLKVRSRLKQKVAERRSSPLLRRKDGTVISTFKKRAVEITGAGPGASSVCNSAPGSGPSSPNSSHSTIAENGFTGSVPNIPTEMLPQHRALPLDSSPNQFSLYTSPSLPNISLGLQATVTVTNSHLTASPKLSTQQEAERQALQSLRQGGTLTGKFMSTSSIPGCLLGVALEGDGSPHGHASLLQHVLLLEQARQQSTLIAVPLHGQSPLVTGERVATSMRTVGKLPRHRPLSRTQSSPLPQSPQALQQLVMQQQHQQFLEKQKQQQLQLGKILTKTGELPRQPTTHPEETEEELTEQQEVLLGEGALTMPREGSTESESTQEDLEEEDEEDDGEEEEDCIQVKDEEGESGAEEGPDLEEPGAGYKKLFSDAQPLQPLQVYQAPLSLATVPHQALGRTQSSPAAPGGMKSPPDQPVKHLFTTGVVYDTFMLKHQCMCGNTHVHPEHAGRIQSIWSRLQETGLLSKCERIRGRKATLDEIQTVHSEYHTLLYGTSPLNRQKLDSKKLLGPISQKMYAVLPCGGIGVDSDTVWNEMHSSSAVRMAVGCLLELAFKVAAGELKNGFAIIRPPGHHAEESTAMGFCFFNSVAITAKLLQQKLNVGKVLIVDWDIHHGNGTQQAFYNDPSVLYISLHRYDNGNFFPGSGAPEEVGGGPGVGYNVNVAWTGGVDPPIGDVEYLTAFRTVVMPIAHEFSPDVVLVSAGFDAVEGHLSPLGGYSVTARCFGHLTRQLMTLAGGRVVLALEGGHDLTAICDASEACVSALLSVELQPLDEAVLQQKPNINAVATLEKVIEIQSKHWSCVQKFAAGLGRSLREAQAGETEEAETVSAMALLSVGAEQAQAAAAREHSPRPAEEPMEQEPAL

Usually IC50 stands for the point on the concentration scale where inhibition reaches its midpoint. `CC(=O)Nc1ccc(C(=O)CSc2nc(C)cc(O)n2)cc1`: the IC50 on Histone deacetylase 1 was 16.4 µM; on Histone deacetylase 4, 32.5 µM; at Histone deacetylase 2 [1], 18.9 µM; at Histone deacetylase 9 it was 74.1 µM; on Histone deacetylase 3, 15.2 µM; on Histone deacetylase 5, 27.9 µM. For the same compound, the IC50 in [3] worked out at 11.2 µM; on Histone deacetylase 8, 23.9 µM. In addition, the inhibition entry on Histone deacetylase 2 [2] is “Active”.
Regarding `Cc1cc(O)nc(SCC(=O)c2ccc(Cl)cc2)n1`, the IC50 at Histone deacetylase 1 was 82.3 µM; on Histone deacetylase 4 it was greater than 100 µM; at Histone deacetylase 2 [1], 67 µM; on Histone deacetylase 9, greater than 100 µM; at Histone deacetylase 7, greater than 100 µM; at Histone deacetylase 3 it was 86.4 µM. The IC50 is greater than 100 µM on Histone deacetylase 5, 12.9 µM in experiment [3] and greater than 100 µM at Histone deacetylase 8.
`COc1ccc(C(=O)CSc2nc(C)cc(O)n2)cc1`: the half-inhibitory concentration (IC50) at Histone deacetylase 1, at Histone deacetylase 4, at Histone deacetylase 2 [1], at Histone deacetylase 9, at Histone deacetylase 7 and at Histone deacetylase 3 was greater than 100 µM each time. The IC50 on Histone deacetylase 5 was greater than 100 µM; in experiment [3], 60.9 µM; at Histone deacetylase 8, greater than 100 µM.
`CCOC(=O)CC(=O)CSc1nc(C)cc(O)n1`: the IC50 at Histone deacetylase 1 was 77.2 µM; on Histone deacetylase 4, greater than 100 µM; at Histone deacetylase 2 [1], 69.3 µM; at Histone deacetylase 9, greater than 100 µM; on Histone deacetylase 7 it was greater than 100 µM; on Histone deacetylase 3, 40 µM. In addition, the IC50 at Histone deacetylase 5 was 48.6 µM; in experiment [3], 7.2 µM; on Histone deacetylase 8 it was greater than 100 µM.
Consider `CC(=O)Nc1ccc(C(O)CSc2nc(C)cc(O)n2)cc1` (configuration not stated), for which the IC50 at Histone deacetylase 1, on Histone deacetylase 4, on Histone deacetylase 2 [1], on Histone deacetylase 9, at Histone deacetylase 7 and at Histone deacetylase 3 was greater than 100 µM throughout. Moreover, the half-inhibitory concentration (IC50) (on Histone deacetylase 5; in experiment [3]; at Histone deacetylase 8) was greater than 100 µM throughout.
In the case of `Cc1cc(=O)[nH]c(SCC(=O)NCCCCCCc2ccccc2)n1`, the IC50 on Histone deacetylase 1, on Histone deacetylase 4, on Histone deacetylase 2 [1], on Histone deacetylase 9, at Histone deacetylase 7 and at Histone deacetylase 3 was greater than 100 µM each time. Further, the IC50 (at Histone deacetylase 5; in experiment [3]; at Histone deacetylase 8) was greater than 100 µM in each case.
With `Cc1cc(O)nc(SCC(=O)c2ccccc2)n1`, the IC50 at Histone deacetylase 1 was greater than 100 µM; on Histone deacetylase 4, greater than 100 µM; at Histone deacetylase 2 [1], greater than 100 µM; at Histone deacetylase 9 it was greater than 100 µM; at Histone deacetylase 7, 13.7 µM; at Histone deacetylase 3 it was greater than 100 µM. The IC50 (on Histone deacetylase 5; in [3]; on Histone deacetylase 8) was greater than 100 µM each time.
`Cc1cc(=O)[nH]c(SCC(=O)c2ccc(C(C)(C)C)cc2)n1`: the IC50 on Histone deacetylase 1, at Histone deacetylase 4, on Histone deacetylase 2 [1], on Histone deacetylase 9, on Histone deacetylase 7 and on Histone deacetylase 3 was greater than 100 µM in each case. Further, the values for the IC50 (at Histone deacetylase 5; in experiment [3]; on Histone deacetylase 8) were 94.3 µM, greater than 100 µM and greater than 100 µM, respectively.
Regarding `CC(=O)Nc1ccc(CSc2nc(C)cc(O)n2)cc1`, the IC50 on Histone deacetylase 1, on Histone deacetylase 4, on Histone deacetylase 2 [1], on Histone deacetylase 9, on Histone deacetylase 7 and on Histone deacetylase 3 was greater than 100 µM each time. Also, the IC50 (at Histone deacetylase 5; in experiment [3]; on Histone deacetylase 8) was greater than 100 µM each time.
Consider `Cc1cc(O)nc(SCC(=O)c2ccc(O)c(O)c2)n1`, for which the IC50 on Histone deacetylase 1, at Histone deacetylase 4, at Histone deacetylase 2 [1], on Histone deacetylase 9, on Histone deacetylase 7 and at Histone deacetylase 3 was greater than 100 µM each time. Also, the IC50 on Histone deacetylase 5 is greater than 100 µM; in experiment [3] it was 16.7 µM; on Histone deacetylase 8, greater than 100 µM.
In the case of `Cc1cc(=O)[nH]c(SCC(=O)c2ccc3c(c2)OCCO3)n1`, the IC50 at Histone deacetylase 1, at Histone deacetylase 4, at Histone deacetylase 2 [1], on Histone deacetylase 9, on Histone deacetylase 7 and on Histone deacetylase 3 was greater than 100 µM in each case. The IC50 (on Histone deacetylase 5; in experiment [3]; on Histone deacetylase 8) was greater than 100 µM each time.
As to `CC(=O)CSc1nc(C)cc(=O)[nH]1`, the IC50 on Histone deacetylase 1, on Histone deacetylase 4, at Histone deacetylase 2 [1], on Histone deacetylase 9, on Histone deacetylase 7 and at Histone deacetylase 3 was greater than 100 µM throughout. Also, the IC50 (at Histone deacetylase 5; in experiment [3]; at Histone deacetylase 8) was greater than 100 µM each time.
Consider `Cc1cc(=O)[nH]c(SCC(=O)c2ccc(O)cc2)n1`, for which the IC50 on Histone deacetylase 1, at Histone deacetylase 4, at Histone deacetylase 2 [1], on Histone deacetylase 9, at Histone deacetylase 7 and on Histone deacetylase 3 was greater than 100 µM throughout. Further, the IC50 is greater than 100 µM at Histone deacetylase 5, 40.1 µM in [3] and greater than 100 µM at Histone deacetylase 8.
